The results in this text go back to ChEMBL document CHEMBL2396613, “Anti-leishmanial evaluation of C2-aryl quinolines: mechanistic insight on bioenergetics and sterol biosynthetic pathway of Leishmania braziliensis” (Bioorg Med Chem, 2013).

The structures appear in SMILES notation. Calls of active or inactive are those of the source. The calls are words filed in the database; no cut-off is given here. Bounds are passed on as bounds.

In general, IC50 refers to the midpoint of a concentration-inhibition curve. Higher therefore signals weaker potency. By EC50 is commonly meant the midpoint of the concentration-response curve.

Data set [1] deals with Leishmania braziliensis. The data set can be described thus: Antileishmanial activity against promastigotes of Leishmania (V.) braziliensis MHOM/CO/87/UA301 after 96 hrs by MTT assay. In kind it is functional, organism-based. The following applies: MHOM/CO/87/UA301, 96 h. Background: Formazan colour is commonly taken as a measure of viable cells.
The test system of data set [2] is Leishmania braziliensis. Kind of data set: Induction of acidocalcisomes alkalinization in Leishmania (V.) braziliensis MHOM/CO/87/UA301 at 1 uM up to 1400 seconds using acridine orange staining. In kind it is functional, organism-based.
Data set [3] in a line: Cytotoxicity against mouse BMDM after 96 hrs by MTT assay. In outline:
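Host-cell MTT test on mouse bone-marrow-derived macrophages (L-929 conditioned medium): 5000 cells/well were exposed to 100, 200 and 300 μM. MTT was added, cells were lysed with acidic isopropanol and read at 570 nm.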

Data set [4] concerns Leishmania braziliensis. The data set can be described thus: Induction of acidocalcisomes alkalinization in Leishmania (V.) braziliensis MHOM/CO/87/UA301 at 6 uM up to 1200 seconds using acridine orange staining. The data set is classed as functional, organism-based. In short, it runs like this: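 Promastigotes (10⁹ cells/mL), washed twice in KCl/Tris buffer, were loaded with 2 μM acridine orange for 5 min at 29 °C. Fluorescence (ex 488, em 530 nm) was recorded in a stirred cuvette at 29 °C.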

Data set [5] concerns Leishmania braziliensis. The data set can be described thus: Reduction of mitochondrial membrane potential in Leishmania (V.) braziliensis MHOM/CO/87/UA301 assessed as increase in fluorescence at 6 uM up to 1400 seconds using rhodamine 123 by spectrofluorimeter analysis. In kind it is functional, organism-based. In outline: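 Fluorescence (ex 488, em 530 nm) was followed in a spectrofluorimeter at 29 °C under continuous agitation. FCCP served as protonophore comparator.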

Data set [6] can be described thus: Cytotoxicity against mouse BMDM at 20 to 100 uM after 96 hrs by MTT assay.
The test system of data set [7] is Leishmania braziliensis. Kind of data set: Antileishmanial activity against amastigotes of Leishmania (V.) braziliensis MHOM/CO/87/UA301 infected in BMDM assessed as reduction of intracellular amastigotes after 96 hrs by Giemsa staining. The following applies: MHOM/CO/87/UA301, BMDM. The data set is classed as functional, organism-based. In outline:
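Mouse bone-marrow macrophages, differentiated in L-929 conditioned medium, were mixed 1:10 with promastigotes in DMEM + 10% FBS. Co-cultures sat on glass coverslips for 18 h at 37 °C, 5% CO2. Medium was then replaced with compound-containing medium for 96 h. Cells were Giemsa-stained and counted. EC50 was based on the number of amastigotes per macrophage; triplicate.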

For data set [8], the system named is Leishmania braziliensis. Kind of data set: Effect on sterol biosynthesis in Leishmania (V.) braziliensis MHOM/CO/87/UA301 assessed as endogenous squalene level at 6 uM (reference value: 22.7 +/- 0.12%).
Data set [9] deals with Leishmania braziliensis. The data set can be described thus: Effect on sterol biosynthesis in Leishmania (V.) braziliensis MHOM/CO/87/UA301 assessed as exogenous cholesterol level at 6 uM (reference value: 13.6 +/- 0.51%).
Data set [10] deals with Leishmania braziliensis. The data set can be described thus: Effect on sterol biosynthesis in Leishmania (V.) braziliensis MHOM/CO/87/UA301 assessed as endogenous 14-desmethyl 5-dehydroepisterol level at 6 uM (reference value: 63.7 +/- 1.02%).

For the compound `Cc1ccc2nc(-c3ccc4c(c3)OCO4)ccc2c1`, the IC50 with Leishmania braziliensis [1] is at least 50 µM.

For the compound `CO[C@@H]1C[C@@H](C[C@H]2CC[C@H](C)[C@H]([C@@H](C)C(=O)O)O2)O[C@]2(O[C@](C)([C@H]3CC[C@@](C)([C@@H]4O[C@@H]([C@H]5O[C@@](O)(CO)[C@H](C)C[C@@H]5C)C[C@@H]4C)O3)C[C@H]2C)[C@@H]1C`, in the data set with Leishmania braziliensis [2], the outcome was Active.

Compound `COc1ccc2nc(-c3ccc4c(c3)OCO4)ccc2c1` showed a 50% inhibitory concentration (IC50) in the data set with Leishmania braziliensis [1] of at least 50 µM.

As for `Cc1cc(C)c2ccc(-c3ccc4c(c3)OCO4)nc2c1`, the concentration for half-maximal inhibition (IC50) in the data set on Leishmania braziliensis [1] is at least 50 µM.

As for `CCN(CC)CCCCCCNc1cc(OC)cc2c(C)ccnc12` [SITAMAQUINE], the results for the half-inhibitory concentration (IC50) (in data set [3]; in the data set with Leishmania braziliensis [1]) were at most 100 µM and at most 50 µM, respectively.

Take `CCCCCCCCCCCCCCCCOP(=O)([O-])OCC[N+](C)(C)C` [MILTEFOSINE]: the values for the half-inhibitory concentration (IC50) (in data set [3]; with Leishmania braziliensis [1]) were at least 200 µM and at most 50 µM, respectively.

As for `CCc1ccc2nc(-c3ccccc3)ccc2c1`, the IC50 is at least 200 µM in data set [3] and at most 50 µM in the data set with Leishmania braziliensis [1]. Further, the outcome in the data set with Leishmania braziliensis [4] and with Leishmania braziliensis [5] was Active. For the same compound, the Activity result in data set [6] is “Non-toxic”. Also, in the data set with Leishmania braziliensis [7], the EC50 amounted to 20 µM. Also, the mass % of sterol at 6 µM in the data set with Leishmania braziliensis [8] was 64.3%; with Leishmania braziliensis [9] it was 12.3%; with Leishmania braziliensis [10], 23.4%.

`c1ccc2nc(-c3ccc4c(c3)OCO4)ccc2c1` registered an IC50 with Leishmania braziliensis [1] of at least 50 µM.

Turning to `Cc1cc(C)c2ccc(-c3ccccc3)nc2c1`, the figures for the 50% inhibitory concentration (IC50) (in data set [3]; in the data set with Leishmania braziliensis [1]) were at most 100 µM and at most 50 µM, respectively.

Take `CCc1ccc2nc(-c3ccc4c(c3)OCO4)ccc2c1`: in the data set on Leishmania braziliensis [1], the 50% inhibitory concentration (IC50) is at least 50 µM.
